Data published in ChEMBL document CHEMBL1144420 (J Med Chem, 2005).

Each compound was assayed against Sodium-dependent serotonin transporter (Rattus norvegicus, UniProt P31652) (assay: Displacement of [3H]paroxetine from Serotonin transporter of rat caudate putamen).
Sequence of Sodium-dependent serotonin transporter (P31652 whole entry): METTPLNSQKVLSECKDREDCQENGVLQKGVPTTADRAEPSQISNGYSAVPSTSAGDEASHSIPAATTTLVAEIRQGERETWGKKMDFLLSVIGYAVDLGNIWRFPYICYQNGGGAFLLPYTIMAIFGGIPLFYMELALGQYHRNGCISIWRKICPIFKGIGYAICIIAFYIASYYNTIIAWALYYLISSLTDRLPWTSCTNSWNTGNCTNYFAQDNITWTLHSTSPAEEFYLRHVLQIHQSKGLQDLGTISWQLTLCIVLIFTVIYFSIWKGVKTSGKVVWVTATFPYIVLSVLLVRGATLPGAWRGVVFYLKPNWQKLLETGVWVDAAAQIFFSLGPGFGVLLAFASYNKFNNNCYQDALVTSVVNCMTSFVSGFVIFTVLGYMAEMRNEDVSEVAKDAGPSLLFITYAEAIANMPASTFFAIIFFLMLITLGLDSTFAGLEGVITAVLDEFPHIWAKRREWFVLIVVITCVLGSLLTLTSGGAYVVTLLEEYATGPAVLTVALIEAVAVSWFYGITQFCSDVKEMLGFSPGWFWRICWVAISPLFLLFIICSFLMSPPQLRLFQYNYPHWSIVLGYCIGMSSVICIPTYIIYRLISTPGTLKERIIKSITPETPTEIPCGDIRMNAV
Format: tissue-based
`CN1C2CCCC1[C@H](OC(c1ccc(F)cc1)c1ccc(F)cc1)C2` (stereo partly specified) gave an IC50 greater than 100000 nM.
Work on `CN1C2C[C@H](OC(c3ccccc3)c3ccccc3)CC1[C@@H](O)C2` (stereo partly specified) yielded an IC50 greater than 100000 nM.
For `CN1C2CCCC1[C@@H](OC(c1ccc(F)cc1)c1ccc(F)cc1)C2` (stereo partly specified), the IC50 was greater than 2000 nM.
Work on `CN1C2C[C@H](OC(c3ccccc3)c3ccc(Cl)cc3)CC1[C@@H](O)C2` (stereo partly specified) yielded an IC50 greater than 100000 nM.
Compound `COCO[C@H]1CC2C[C@H](OC(c3ccccc3)c3ccc(Cl)cc3)CC1N2C` (stereo partly specified) has an IC50 greater than 100000 nM.
In the case of `COCO[C@@H]1CC2C[C@H](OC(c3ccc(F)cc3)c3ccc(F)cc3)CC1N2C` (stereo partly specified), the IC50 is reported as 3500 nM.
`COCO[C@H]1CC2C[C@H](OC(c3ccccc3)c3ccccc3)CC1N2C` (stereo partly specified) was tested, and the IC50 was greater than 100000 nM.
In the case of `CN1C2C[C@H](OC(c3ccc(F)cc3)c3ccc(F)cc3)CC1[C@H](O)C2` (stereo partly specified), the IC50 is reported as greater than 100000 nM.
In the case of `COCO[C@H]1CC2C[C@H](OC(c3ccc(F)cc3)c3ccc(F)cc3)CC1N2C` (stereo partly specified), the IC50 is reported as greater than 100000 nM.
With `CN1C2C[C@H](OC(c3ccc(F)cc3)c3ccc(F)cc3)CC1[C@@H](O)C2` (stereo partly specified) the IC50 was 11000 nM.
For `CO[C@@H]1CC2C[C@H](OC(c3ccc(F)cc3)c3ccc(F)cc3)CC1N2C` (stereo partly specified), the IC50 was 280 nM.
Work on `CO[C@H]1CC2C[C@H](OC(c3ccccc3)c3ccccc3)CC1N2C` (stereo partly specified) yielded an IC50 greater than 100000 nM.
Compound `CO[C@H]1CC2C[C@H](OC(c3ccc(F)cc3)c3ccc(F)cc3)CC1N2C` (stereo partly specified) has an IC50 greater than 100000 nM.
`CO[C@H]1CC2C[C@H](OC(c3ccccc3)c3ccc(Cl)cc3)CC1N2C` (stereo partly specified) was tested, and the IC50 was greater than 100000 nM.
Compound `CO[C@@H]1CC2CC(OC(c3ccccc3)c3ccc(Cl)cc3)CC1N2C` (single isomer, unassigned) has an IC50 greater than 100000 nM.
`CO[C@@H]1CC2CC(OC(c3ccccc3)c3ccccc3)CC1N2C` (single isomer, unassigned) was tested, and the IC50 was greater than 100000 nM.
`CO[C@@H]1CC2CC(OC(c3ccc(F)cc3)c3ccc(F)cc3)CC1N2C` (single isomer, unassigned) gave an IC50 greater than 10 nM.

These compounds were tested against T1, Sodium-dependent dopamine transporter (Rattus norvegicus, UniProt P23977) (assay: Displacement of [3H]WIN-35428 from Dopamine transporter of rat caudate putamen).
T1 sequence (P23977 whole entry): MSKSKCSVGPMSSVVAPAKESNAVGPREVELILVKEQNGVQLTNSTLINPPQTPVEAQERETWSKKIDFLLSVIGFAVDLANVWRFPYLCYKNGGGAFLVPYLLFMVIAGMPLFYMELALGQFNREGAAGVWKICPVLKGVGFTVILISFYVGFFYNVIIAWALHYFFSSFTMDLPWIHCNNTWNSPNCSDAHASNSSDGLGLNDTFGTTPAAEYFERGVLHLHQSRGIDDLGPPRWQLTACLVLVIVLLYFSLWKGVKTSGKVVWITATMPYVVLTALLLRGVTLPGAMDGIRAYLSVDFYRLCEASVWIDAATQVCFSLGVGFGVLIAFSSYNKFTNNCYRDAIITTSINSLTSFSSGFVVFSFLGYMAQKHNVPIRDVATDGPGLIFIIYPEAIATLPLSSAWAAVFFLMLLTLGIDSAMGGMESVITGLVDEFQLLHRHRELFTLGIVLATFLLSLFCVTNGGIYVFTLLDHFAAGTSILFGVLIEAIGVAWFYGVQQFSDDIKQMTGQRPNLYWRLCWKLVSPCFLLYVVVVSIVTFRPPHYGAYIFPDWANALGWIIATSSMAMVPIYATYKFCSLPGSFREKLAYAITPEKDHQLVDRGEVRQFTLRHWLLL
Format: tissue-based
Outline: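 Radioligand displacement binding to brain DAT, incubated at 0 °C.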
With `CN1C2CCCC1[C@H](OC(c1ccc(F)cc1)c1ccc(F)cc1)C2` (stereo partly specified) the IC50 was 900 nM.
`CN1C2C[C@H](OC(c3ccccc3)c3ccccc3)CC1[C@@H](O)C2` (stereo partly specified) showed an IC50 of 1300 nM.
`CN1C2CCCC1[C@@H](OC(c1ccc(F)cc1)c1ccc(F)cc1)C2` (stereo partly specified) was tested, and the IC50 was 1130 nM.
For `CN1C2C[C@H](OC(c3ccccc3)c3ccc(Cl)cc3)CC1[C@@H](O)C2` (stereo partly specified), the IC50 was 600 nM.
With `COCO[C@H]1CC2C[C@H](OC(c3ccccc3)c3ccc(Cl)cc3)CC1N2C` (stereo partly specified) the IC50 was 400 nM.
Work on `COCO[C@@H]1CC2C[C@H](OC(c3ccc(F)cc3)c3ccc(F)cc3)CC1N2C` (stereo partly specified) yielded an IC50 of 2500 nM.
With `COCO[C@H]1CC2C[C@H](OC(c3ccccc3)c3ccccc3)CC1N2C` (stereo partly specified) the IC50 was 4500 nM.
Work on `CN1C2C[C@H](OC(c3ccc(F)cc3)c3ccc(F)cc3)CC1[C@H](O)C2` (stereo partly specified) yielded an IC50 of 140 nM.
Compound `COCO[C@H]1CC2C[C@H](OC(c3ccc(F)cc3)c3ccc(F)cc3)CC1N2C` (stereo partly specified) has an IC50 of 340 nM.
With `CN1C2C[C@H](OC(c3ccc(F)cc3)c3ccc(F)cc3)CC1[C@@H](O)C2` (stereo partly specified) the IC50 was 12 nM.
For `CO[C@@H]1CC2C[C@H](OC(c3ccc(F)cc3)c3ccc(F)cc3)CC1N2C` (stereo partly specified), the IC50 was 10 nM.
`CO[C@H]1CC2C[C@H](OC(c3ccccc3)c3ccccc3)CC1N2C` (stereo partly specified) showed an IC50 of 276 nM.
`CO[C@H]1CC2C[C@H](OC(c3ccc(F)cc3)c3ccc(F)cc3)CC1N2C` (stereo partly specified) gave an IC50 of 25 nM.
`CO[C@H]1CC2C[C@H](OC(c3ccccc3)c3ccc(Cl)cc3)CC1N2C` (stereo partly specified) showed an IC50 of 32 nM.
Compound `CO[C@@H]1CC2CC(OC(c3ccccc3)c3ccc(Cl)cc3)CC1N2C` (single isomer, unassigned) has an IC50 of 750 nM.
For `CO[C@@H]1CC2CC(OC(c3ccccc3)c3ccccc3)CC1N2C` (single isomer, unassigned), the IC50 was 975 nM.
For `CO[C@@H]1CC2CC(OC(c3ccc(F)cc3)c3ccc(F)cc3)CC1N2C` (single isomer, unassigned), the IC50 was 95 nM.

Each compound was assayed against T1, Sodium-dependent dopamine transporter (assay: Inhibition of [3H]dopamine uptake into rat striatal synaptosomes).
Format: functional, subcellular, Brain
Outline: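 [3H]Dopamine uptake run at 33 °C, in a buffer whose ion concentrations differ from those of the binding assays.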
Compound `CN1C2CCCC1[C@H](OC(c1ccc(F)cc1)c1ccc(F)cc1)C2` (stereo partly specified) has an IC50 of 347 nM.
With `CN1C2C[C@H](OC(c3ccccc3)c3ccccc3)CC1[C@@H](O)C2` (stereo partly specified) the IC50 was 149 nM.
`CN1C2CCCC1[C@@H](OC(c1ccc(F)cc1)c1ccc(F)cc1)C2` (stereo partly specified) showed an IC50 of 199 nM.
`CN1C2C[C@H](OC(c3ccccc3)c3ccc(Cl)cc3)CC1[C@@H](O)C2` (stereo partly specified) gave an IC50 of 39.1 nM.
Compound `COCO[C@H]1CC2C[C@H](OC(c3ccccc3)c3ccc(Cl)cc3)CC1N2C` (stereo partly specified) has an IC50 of 194 nM.
With `COCO[C@@H]1CC2C[C@H](OC(c3ccc(F)cc3)c3ccc(F)cc3)CC1N2C` (stereo partly specified) the IC50 was 491 nM.
Work on `COCO[C@H]1CC2C[C@H](OC(c3ccccc3)c3ccccc3)CC1N2C` (stereo partly specified) yielded an IC50 of 1080 nM.
Work on `CN1C2C[C@H](OC(c3ccc(F)cc3)c3ccc(F)cc3)CC1[C@H](O)C2` (stereo partly specified) yielded an IC50 of 162 nM.
In the case of `COCO[C@H]1CC2C[C@H](OC(c3ccc(F)cc3)c3ccc(F)cc3)CC1N2C` (stereo partly specified), the IC50 is reported as 79.7 nM.
`CN1C2C[C@H](OC(c3ccc(F)cc3)c3ccc(F)cc3)CC1[C@@H](O)C2` (stereo partly specified) gave an IC50 of 8.1 nM.
`CO[C@@H]1CC2C[C@H](OC(c3ccc(F)cc3)c3ccc(F)cc3)CC1N2C` (stereo partly specified) gave an IC50 of 12.4 nM.
`CO[C@H]1CC2C[C@H](OC(c3ccccc3)c3ccccc3)CC1N2C` (stereo partly specified) gave an IC50 of 139 nM.
For `CO[C@H]1CC2C[C@H](OC(c3ccc(F)cc3)c3ccc(F)cc3)CC1N2C` (stereo partly specified), the IC50 was 104 nM.
For `CO[C@H]1CC2C[C@H](OC(c3ccccc3)c3ccc(Cl)cc3)CC1N2C` (stereo partly specified), the IC50 was 179 nM.
In the case of `CO[C@@H]1CC2CC(OC(c3ccccc3)c3ccc(Cl)cc3)CC1N2C` (single isomer, unassigned), the IC50 is reported as 519 nM.
With `CO[C@@H]1CC2CC(OC(c3ccccc3)c3ccccc3)CC1N2C` (single isomer, unassigned) the IC50 was 240 nM.
Work on `CO[C@@H]1CC2CC(OC(c3ccc(F)cc3)c3ccc(F)cc3)CC1N2C` (single isomer, unassigned) yielded an IC50 of 165 nM.
